≈ marks a conversion by molar mass, not a printed value.

This is an account of results in ChEMBL document CHEMBL4477254, “Synthesis and biological evaluation of some novel triazole hybrids of curcumin mimics and their selective anticancer activity against breast and prostate cancer cell lines” (Bioorg Med Chem Lett, 2016).

Data set [1] concerns 4T1. Put plainly: Potency index, ratio of curcumin IC50 to compound IC50 in mouse 4T1 cells. It counts as functional. The gist of the method:
(§1)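 IC50 came from an MTT viability assay after 24 h compound exposure, with curcumin run as the standard. Values are mean ± SE of three independent experiments. The index is the curcumin IC50 divided by the compound IC50 in the same cell line.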

Data set [2] deals with DU-145. Briefly: Cytotoxicity against human DU145 cells assessed as decrease in cell viability after 24 hrs by MTT assay. It counts as functional, cell-based. The following applies: DU-145, 24 h. An outline of the steps: (§2)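 Cell viability by MTT after 24 h compound exposure; curcumin as standard. IC50 in µM from three independent experiments, expressed as mean ± SE.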
A general note: Formazan colour is commonly taken as a measure of viable cells.

For data set [3], the system named is MCF7. Put plainly: Cytotoxicity against human MCF7 cells assessed as decrease in cell viability after 24 hrs by MTT assay. It counts as functional, cell-based. The following applies: MCF7, 24 h. An outline of the steps: as §2
Data set [4] concerns DU-145. Put plainly: Potency index, ratio of curcumin IC50 to compound IC50 in human DU145 cells. It counts as functional. An outline of the steps: as §1
In data set [5] the test system is MDA-MB-231. Put plainly: Potency index, ratio of curcumin IC50 to compound IC50 in human MDA-MB-231 cells. Format: functional. The gist of the method:
as §1

The test system of another data set is HEK293. Briefly: Cytotoxicity against human HEK293 cells assessed as decrease in cell viability after 24 hrs by MTT assay. It counts as cell-based. Conditions: HEK293, 24 h. The gist of the method: as §2
For data set [6], the system named is MDA-MB-231. Put plainly: Cytotoxicity against human MDA-MB-231 cells assessed as decrease in cell viability after 24 hrs by MTT assay. Format: functional, cell-based. Conditions: MDA-MB-231, 24 h. The gist of the method:
as §2

For data set [7], the system named is PC-3. Put plainly: Potency index, ratio of curcumin IC50 to compound IC50 in human PC3 cells. Format: functional. The gist of the method:
as §1

Data set [8] has as its system 4T1. Put plainly: Cytotoxicity against mouse 4T1 cells assessed as decrease in cell viability after 24 hrs by MTT assay. Format: functional, cell-based. The following applies: 4T1, 24 h. The gist of the method:
as §2

The test system of data set [9] is PC-3. Put plainly: Cytotoxicity against human PC3 cells assessed as decrease in cell viability after 24 hrs by MTT assay. Format: functional, cell-based. The following applies: PC-3, 24 h. An outline of the steps: as §2
The nature of data set [10]: Drug metabolism in liver microsomes (unknown origin) assessed as compound remaining after 5 mins in presence of NADPH by UPLC analysis. Format: ADME, Microsome. The following applies: read-out: Drug metabolism. An outline of the steps:
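Microsomal metabolic stability; percentage of compound remaining intact measured after 5 min incubation in presence of microsomes.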
A general note: Liver microsomes are vesicles of endoplasmic reticulum, rich in cytochrome P450 enzymes.

A short description of data set [11]: Half life in liver microsomes (unknown origin) in presence of NADPH by UPLC analysis. Format: ADME, Microsome.
The nature of data set [12]: Elimination rate constant in liver microsomes (unknown origin) assessed as compound remaining measured up to 60 mins by UPLC analysis. Format: ADME, Microsome.
The nature of data set [13]: Intrinsic hepatic clearance in liver microsomes (unknown origin) assessed per mg of protein in presence of NADPH by UPLC analysis. Format: ADME, Microsome. Conditions: read-out: CLH (converted).
Data set [14] in a line: Intrinsic clearance in liver microsomes (unknown origin) assessed per mg of protein in presence of NADPH by UPLC analysis. Format: ADME, Microsome.
A short description of data set [15]: Solubility of the compound in distilled water after 24 hrs by HPLC based shake flask method. It counts as physicochemical.
Data set [16] concerns PC-3. Put plainly: Induction of mitochondrial membrane depolarization in human PC3 cells at 3 uM after 24 hrs by JC-1 staining based flow cytometry (reference value: 4.51%). Format: functional. In general terms: In flow cytometry, cells or beads pass a laser one at a time.
The test system of data set [17] is MCF7. Briefly: Induction of mitochondrial membrane depolarization in human MCF7 cells at 10 uM after 24 hrs by JC-1 staining based flow cytometry (reference value: 11%). Format: functional.

For `Cc1ccc(/C=C2\CN(Cc3cn(Cc4cccc(Cl)c4)nn3)C/C(=C\c3ccc(C)cc3)C2=O)cc1`, the “Ratio IC50” value in the data set with 4T1 [1] is “<=9.3”; in the data set on DU-145 [4] it was no more than 9.5; in the data set on MDA-MB-231 [5], “<=8.3”; in the data set on PC-3 [7] it was “<=5.7”. For the same compound, the IC50 in the data set with DU-145 [2] worked out at 33.1 µM; in the data set on MCF7 [3], 10 µM; in the data set on HEK293 it was 73.5 µM; in the data set with MDA-MB-231 [6], 9 µM; in the data set on 4T1 [8], 29.3 µM; in the data set on PC-3 [9] it was 29.3 µM.

Take `COc1cc(/C=C/C(=O)CC(=O)/C=C/c2ccc(O)c(OC)c2)ccc1O` [CURCUMIN]: in data set [10], the remaining at 5 min came out at 45%. Moreover, the half-life in data set [11] is 13.7 min. For the same compound, the IC50 turned out to be 41 µM in the data set on DU-145 [2]; 83.1 µM in the data set on MCF7 [3]; 94.1 µM with HEK293; 75.3 µM in the data set on MDA-MB-231 [6]; 49.4 µM in the data set with 4T1 [8]; 39 µM in the data set with PC-3 [9]. The k el at 1 h in [12] is 0.00085 s⁻¹. Moreover, the CLint scaled in [13] was 182 L/h/kg. Moreover, the CLint in data set [14] came out at 101 µL/min/mg. Further, in data set [15], the solubility (thermodynamic) at 24 h worked out at 0.06 µg/mL (≈ 0.163 µM).

In the case of `N#CC(C#N)=NNc1cccc(Cl)c1` [CARBONYL CYANIDE M-CHLOROPHENYLHYDRAZONE], the Activity in the data set with PC-3 [16] came out at 35.82%; with MCF7 [17] it was 86.65%.

In the case of `O=C1/C(=C/c2ccccc2F)CN(Cc2cn(Cc3ccccc3Cl)nn2)C/C1=C\c1ccccc1F`, the “Ratio IC50” value in the data set with 4T1 [1] is “<=9.3”; in the data set on DU-145 [4], no more than 9.5; in the data set on MDA-MB-231 [5], “<=8.3”; in the data set with PC-3 [7], “<=5.7”. The IC50 amounted to 7.5 µM in the data set with DU-145 [2]; 10 µM in the data set on MCF7 [3]; 33.2 µM in the data set on HEK293; 16.5 µM in the data set with MDA-MB-231 [6]; 5.3 µM in the data set with 4T1 [8]; 7.1 µM in the data set with PC-3 [9].

As for `O=C1/C(=C/c2ccccc2F)CN(Cc2cn(Cc3cccc(Cl)c3)nn2)C/C1=C\c1ccccc1F`, the “Ratio IC50” value in the data set on 4T1 [1] is “<=9.3”; in the data set with DU-145 [4] it was no more than 9.5; in the data set with MDA-MB-231 [5], “<=8.3”; in the data set with PC-3 [7] it was “<=5.7”. The IC50 stood at 4.3 µM with DU-145 [2]; 12 µM with MCF7 [3]; 33.1 µM in the data set with HEK293; 12 µM in the data set with MDA-MB-231 [6]; 6.1 µM in the data set on 4T1 [8]; 6.8 µM in the data set on PC-3 [9].

Consider `O=C1/C(=C/c2ccccc2F)CN(Cc2cn(Cc3ccccc3F)nn2)C/C1=C\c1ccccc1F`, for which the “Ratio IC50” value was “<=9.3” in the data set with 4T1 [1], no more than 9.5 in the data set with DU-145 [4], “<=8.3” in the data set on MDA-MB-231 [5] and “<=5.7” in the data set on PC-3 [7]. Also, the IC50 was found to be 10.6 µM with DU-145 [2]; 6 µM in the data set with MCF7 [3]; 41.2 µM in the data set with HEK293; 16 µM with MDA-MB-231 [6]; 6.5 µM in the data set with 4T1 [8]; 19.7 µM with PC-3 [9].

In the case of `Cc1ccc(/C=C2\CN(Cc3cn(Cc4ccccc4Cl)nn3)C/C(=C\c3ccc(C)cc3)C2=O)cc1`, the “Ratio IC50” value with 4T1 [1] was “<=9.3”; in the data set on DU-145 [4] it was no more than 9.5; with MDA-MB-231 [5], “<=8.3”; in the data set on PC-3 [7], “<=5.7”. Besides, the IC50 with DU-145 [2] was 10.5 µM; in the data set with MCF7 [3] it was 66.7 µM; in the data set on HEK293 it was 91.5 µM; in the data set with MDA-MB-231 [6], 29 µM; with 4T1 [8] it was 23.2 µM; in the data set on PC-3 [9], 8.9 µM.

The IC50 is the concentration that inhibits the measured activity by half. As a reminder, the half-life is the time needed for the level to fall by half in the phase considered. For orientation: solubility (thermodynamic) means solubility found after equilibrating the solid with the medium.
